ChEMBL document CHEMBL1154014, “Discovery of a novel class of 2-mercaptohexanoic acid derivatives as highly active PPARalpha agonists” (Bioorg Med Chem Lett, 2009)
The source made the active and inactive calls. No cut-off for these calls is given here.

Assays:
[1] = target: T1, Peroxisome proliferator-activated receptor alpha (Homo sapiens, UniProt Q07869); test: Agonist activity at human PPARalpha expressed in african green monkey COS7 cells by Gal4 transactivation assay; format: functional, cell-based, COS-7
T1 sequence (Q07869 whole entry): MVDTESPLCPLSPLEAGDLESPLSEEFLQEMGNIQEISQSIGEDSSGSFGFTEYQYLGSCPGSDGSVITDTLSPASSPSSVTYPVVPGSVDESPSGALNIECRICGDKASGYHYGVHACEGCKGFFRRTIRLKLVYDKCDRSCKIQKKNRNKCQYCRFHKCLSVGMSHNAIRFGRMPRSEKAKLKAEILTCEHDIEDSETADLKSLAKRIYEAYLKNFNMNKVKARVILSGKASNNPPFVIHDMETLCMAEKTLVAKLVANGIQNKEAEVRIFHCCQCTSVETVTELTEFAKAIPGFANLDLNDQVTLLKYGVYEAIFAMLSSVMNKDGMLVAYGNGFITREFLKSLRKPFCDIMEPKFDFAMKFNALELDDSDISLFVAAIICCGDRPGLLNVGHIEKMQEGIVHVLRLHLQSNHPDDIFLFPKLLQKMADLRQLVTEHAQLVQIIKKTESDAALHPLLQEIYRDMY
Summary of the method: (§1)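 COS7 cells were grown in DMEM with FCS, sodium pyruvate and penicillin/streptomycin at 37 °C, 5% CO2, and seeded at 30,000 cells/well the day before transfection. They were lipofected with pFR-Luc, pRL-SV40 and the Gal4-hPPAR-LBD plasmid of each subtype. After 5 h, cells received serum-free DMEM with 0.1% DMSO plus compound, incubated overnight, then Dual-Glo luciferase read-out. Triplicate wells, ≥3 independent experiments; EC50 from mean values.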

[2] = target: T2, Peroxisome proliferator-activated receptor gamma (Homo sapiens, UniProt P37231); test: Agonist activity at human PPARgamma expressed in african green monkey COS7 cells by Gal4 transactivation assay; format: functional, cell-based, COS-7; summary of the method: as §1
T2 sequence (P37231 whole entry): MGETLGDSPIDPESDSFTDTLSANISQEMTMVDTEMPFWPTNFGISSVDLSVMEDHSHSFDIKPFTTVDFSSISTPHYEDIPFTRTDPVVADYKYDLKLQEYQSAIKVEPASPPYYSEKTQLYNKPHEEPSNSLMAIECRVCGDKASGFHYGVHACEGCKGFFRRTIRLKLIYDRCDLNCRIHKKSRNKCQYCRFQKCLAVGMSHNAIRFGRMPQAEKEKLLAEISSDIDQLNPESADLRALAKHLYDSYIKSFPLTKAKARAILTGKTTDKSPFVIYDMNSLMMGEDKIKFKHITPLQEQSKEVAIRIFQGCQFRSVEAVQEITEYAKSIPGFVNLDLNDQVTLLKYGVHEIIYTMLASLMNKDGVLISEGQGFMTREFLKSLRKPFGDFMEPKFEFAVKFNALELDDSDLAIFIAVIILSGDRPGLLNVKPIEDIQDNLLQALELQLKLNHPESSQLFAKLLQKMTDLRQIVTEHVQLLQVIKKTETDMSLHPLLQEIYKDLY

[3] = target: T3, Peroxisome proliferator-activated receptor alpha (Homo sapiens) (UniProt Q07869); test: Agonist activity at human PPARalpha expressed in african green monkey COS7 cells at 1 uM by Gal4 transactivation assay relative to GW-7647; format: functional, cell-based; conditions: COS-7
T3 sequence (whole entry): T1 sequence (Q07869 whole entry)

[4] = target: T4, Peroxisome proliferator-activated receptor gamma (Homo sapiens) (UniProt P37231); test: Agonist activity at human PPARgamma expressed in african green monkey COS7 cells at 1 uM by Gal4 transactivation assay relative to pioglitazone; format: functional, cell-based; conditions: COS-7
T4 sequence (whole entry): T2 sequence (P37231 whole entry)

[5] = target: T5, Peroxisome proliferator-activated receptor delta (Homo sapiens) (UniProt Q03181); test: Agonist activity at human PPARbeta expressed in african green monkey COS7 cells at 10 uM by Gal4 transactivation assay; format: functional, cell-based; conditions: COS-7
T5 sequence (whole entry): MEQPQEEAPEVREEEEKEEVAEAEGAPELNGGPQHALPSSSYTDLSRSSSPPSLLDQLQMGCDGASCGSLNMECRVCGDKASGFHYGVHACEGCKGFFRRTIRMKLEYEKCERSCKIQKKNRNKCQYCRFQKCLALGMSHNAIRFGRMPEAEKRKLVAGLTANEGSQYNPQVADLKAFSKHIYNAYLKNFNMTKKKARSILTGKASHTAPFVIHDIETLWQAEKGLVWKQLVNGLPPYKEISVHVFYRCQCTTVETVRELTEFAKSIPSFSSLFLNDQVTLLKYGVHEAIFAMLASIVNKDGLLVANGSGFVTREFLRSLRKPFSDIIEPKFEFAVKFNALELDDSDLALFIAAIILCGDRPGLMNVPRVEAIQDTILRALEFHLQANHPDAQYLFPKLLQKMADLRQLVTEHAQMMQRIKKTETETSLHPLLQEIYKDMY

[6] = target: T5, Peroxisome proliferator-activated receptor delta (Homo sapiens); test: Agonist activity at human PPARbeta expressed in african green monkey COS7 cells at 10 uM by Gal4 transactivation assay relative to L165041; format: functional, cell-based; conditions: COS-7
[7] = target: T3, Peroxisome proliferator-activated receptor alpha (Homo sapiens); test: Agonist activity at human PPARalpha expressed in african green monkey COS7 cells at 10 uM by Gal4 transactivation assay; format: functional, cell-based; conditions: COS-7
[8] = target: T4, Peroxisome proliferator-activated receptor gamma (Homo sapiens); test: Agonist activity at human PPARgamma expressed in african green monkey COS7 cells at 10 uM by Gal4 transactivation assay; format: functional, cell-based; conditions: COS-7
[9] = target: T6, Peroxisome proliferator-activated receptor delta (Homo sapiens, UniProt Q03181); test: Agonist activity at human PPARbeta expressed in african green monkey COS7 cells by Gal4 transactivation assay; format: functional, cell-based, COS-7; summary of the method: as §1
T6 sequence (Q03181 whole entry): T5 sequence (whole entry)

[10] = target: T5, Peroxisome proliferator-activated receptor delta (Homo sapiens); test: Agonist activity at human PPARbeta expressed in african green monkey COS7 cells at 1 uM by Gal4 transactivation assay relative to L165041; format: functional, cell-based; conditions: COS-7
COS-7 = test: Selectivity ratio of EC50 for human PPARgamma to EC50 for human PPARalpha expressed in african green monkey COS7 cells; format: cell-based

| SMILES | EC50 [1] | EC50 [2] | Activity [3] | Activity [4] | Activity [5] | Activity [6] | Activity [7] | Activity [8] | EC50 [9] | Activity [10] | Ratio EC50 (COS-7) |
| --- | --- | --- | --- | --- | --- | --- | --- | --- | --- | --- | --- |
| CCCCC(Sc1ccc(OCCCOc2cccc(OC)c2)cc1)C(=O)O (centres undefined) | 49 nM | 1200 nM | 85% | 85% | inactive | – | – | – | – | – | – |
| CCCCC(Sc1ccc(OCCCOc2ccccc2OC)cc1)C(=O)O (centres undefined) | 550 nM | 1600 nM | 92% | 85% | inactive | – | – | – | – | – | – |
| CCCCC(Sc1ccc(OCCCOc2ccc(C)cc2)cc1)C(=O)O (centres undefined) | 85 nM | 930 nM | 91% | 87% | – | 31% | – | – | – | – | – |
| CCCCC(Sc1ccc(OCCCOc2cccc(C(C)C)c2)cc1)C(=O)O (centres undefined) | 150 nM | 5300 nM | 98% | 91% | inactive | – | – | – | – | – | – |
| CCCCC(Sc1ccc(OCCCOc2ccccc2C(C)C)cc1)C(=O)O (centres undefined) | 2000 nM | 4100 nM | 89% | 92% | inactive | – | – | – | – | – | – |
| CCCC/C(=C\c1ccc(OCCCOc2cccc(C)c2C)cc1)C(=O)O | – | – | – | – | inactive | – | inactive | inactive | – | – | – |
| CCCCC(Sc1ccc(OCCCOc2ccc(Cl)c(C(F)(F)F)c2)cc1)C(=O)O (centres undefined) | 390 nM | 7800 nM | 65% | 96% | inactive | – | – | – | – | – | – |
| Cc1cccc(OCCCOc2ccc(SCC(=O)O)cc2)c1C | 600 nM | 3800 nM | 81% | 77% | – | – | – | – | 1400 nM | 52% | – |
| CCCC[C@@H](Sc1ccc(OCCCOc2cccc(C)c2C)cc1)C(=O)O | 11 nM | 3900 nM | 115% | 125% | inactive | – | – | – | – | – | – |
| CCCCC(Sc1ccc(OCCCOc2ccc(C)c(C)c2)cc1)C(=O)O (centres undefined) | 21 nM | 3500 nM | 72% | 61% | inactive | – | – | – | – | – | – |
| CCCCC(Sc1ccc(OCCCOc2cccc(C(F)(F)F)c2)cc1)C(=O)O (centres undefined) | 25 nM | 4600 nM | 75% | 68% | inactive | – | – | – | – | – | – |
| CCCCC(Sc1ccc(OCCCOc2cccc(C)c2C)cc1)C(=O)O (centres undefined) | 56 nM | 3000 nM | 113% | 82% | inactive | – | – | – | – | – | 54 |
| CCCC[C@H](Sc1ccc(OCCCOc2cccc(C)c2C)cc1)C(=O)O | 1700 nM | 9900 nM | 94% | 77% | inactive | – | – | – | – | – | – |
| Cc1cccc(OCCCOc2ccc(CCC(=O)O)cc2)c1C | 13800 nM | 15700 nM | 63% | 54% | – | – | – | – | 11200 nM | 72% | – |
| CCCCC(Sc1ccc(OCCCOc2cccc3c2CCCC3)cc1)C(=O)O (centres undefined) | 190 nM | 8100 nM | 101% | 107% | inactive | – | – | – | – | – | – |
| CCCCC(Sc1ccc(OCCCOc2ccc(-c3ccccc3)cc2)cc1)C(=O)O (centres undefined) | 110 nM | 540 nM | 125% | 108% | inactive | – | – | – | – | – | 5 |
| CCCCC(Sc1ccc(OCCCOc2ccc3ncccc3c2)cc1)C(=O)O (centres undefined) | 220 nM | 1300 nM | 95% | 49% | inactive | – | – | – | – | – | 6 |
| CCCCC(Sc1ccc(OCCCOc2cccc(C)c2)cc1)C(=O)O (centres undefined) | 90 nM | 3000 nM | 80% | 96% | inactive | – | – | – | – | – | – |
| CCCCC(Sc1ccc(OCCCOc2ccccc2C)cc1)C(=O)O (centres undefined) | 250 nM | 2300 nM | 64% | 114% | inactive | – | – | – | – | – | – |
| CCCCC(Sc1ccc(OCCCOc2ccccc2)cc1)C(=O)O (centres undefined) | 290 nM | 2600 nM | 76% | 83% | inactive | – | – | – | – | – | 9 |
| CCCCC(Cc1ccc(OCCCOc2cccc(C)c2C)cc1)C(=O)O (centres undefined) | 1500 nM | 4200 nM | 73% | 120% | inactive | – | – | – | – | – | – |
